Results published in ChEMBL document CHEMBL5724801, “EUbOPEN Chemogenomics Library - Multiplex” (2024).
Several values for one entry are separate records, joined by “and”; a condition that tells them apart may be missing. Identical values can stand only once.

Columns and labels:
U2OS = assay: Multiplex assay against U2OS; format: toxicity, cell-based; settings: human
How it was run: (§1)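 Cells stained live at seeding with Hoechst33342, BioTracker Green Microtubule Cytoskeleton Dye, MitoTracker Red and Annexin V Alexa Fluor 680 were imaged on a CQ1 microscope at 37°C and 5% CO2 after compound addition. Their classification by CellPathfinder machine-learning gating ran from Hoechst high-intensity objects versus normal cells, to healthy, pyknosed or fragmented nuclei among normal cells, to mitotic or apoptotic among pyknosed cells. Tubulin, mitochondrial-mass and membrane-permeability phenotypes are per cents of healthy-nucleus cells.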

HEK-293T = assay: Multiplex assay against HEK293T; format: toxicity, cell-based; settings: human; how it was run: as §1
[1] = 24 h, 10 µM, compound concentration 10 uM
[2] = 48 h, 1 µM, compound concentration 1 uM
[3] = 48 h, 10 µM, compound concentration 10 uM
[4] = 12 h, 1 µM, compound concentration 1 uM
[5] = 12 h, 10 µM, compound concentration 10 uM
[6] = 24 h, 1 µM, compound concentration 1 uM

## C[C@@H]1CC(=O)Nc2cccc(-c3ccc4c(c3)c(-c3cnn(C)c3)nn4C)c2N1
U2OS; [1]
  Population Hoechst High Intensity Objects (%): 4% and 1%
  Population Membrane Permeable-Phenotype (%): 7% and 6%
  Population Mitochondria Different-Phenotype (%): 6% and 1%
  Population Mitotic Cells (%): 10% and 16%
  Population Normal (%): 95% and 98%
  Population Pyknosed Nuclei (%): 11% and 6%
  Population Tubulin-Different-Phenotype (%): 3% and 4%
  Total Cell Count: 266 and 97
U2OS; [2]
  Population Apoptotic (%): 100%
  Population Fragmented Nuclei (%): 19% and 13%
  Population Healthy Nuclei (%): 73% and 77%
  Population Hoechst High Intensity Objects (%): 1%
  Population Membrane Permeable-Phenotype (%): 4% and 2%
  Population Mitochondria Different-Phenotype (%): 2%
  Population Mitotic Cells (%): 0%
  Population Normal (%): 98%
  Population Pyknosed Nuclei (%): 6% and 8%
  Population Tubulin-Different-Phenotype (%): 3% and 2%
  Total Cell Count: 437 and 224
U2OS; [3]
  Population Apoptotic (%): 100%
  Population Fragmented Nuclei (%): 28% and 23%
  Population Healthy Nuclei (%): 65% and 71%
  Population Hoechst High Intensity Objects (%): 3% and 4%
  Population Membrane Permeable-Phenotype (%): 8% and 3%
  Population Mitochondria Different-Phenotype (%): 3% and 0%
  Population Mitotic Cells (%): 0%
  Population Normal (%): 96% and 95%
  Population Pyknosed Nuclei (%): 5% and 4%
  Population Tubulin-Different-Phenotype (%): 5% and 3%
  Total Cell Count: 394 and 149
HEK-293T; [4]
  Population Apoptotic (%): 36% and 60%
  Population Fragmented Nuclei (%): 7% and 5%
  Population Healthy Nuclei (%): 76% and 77%
  Population Hoechst High Intensity Objects (%): 7%
  Population Membrane Permeable-Phenotype (%): 0%
  Population Mitochondria Different-Phenotype (%): 51% and 65%
  Population Mitotic Cells (%): 63% and 39%
  Population Normal (%): 92%
  Population Pyknosed Nuclei (%): 16%
  Population Tubulin-Different-Phenotype (%): 39% and 26%
  Total Cell Count: 305 and 349
HEK-293T; [5]
  Population Apoptotic (%): 49% and 38%
  Population Fragmented Nuclei (%): 8% and 5%
  Population Healthy Nuclei (%): 74% and 77%
  Population Hoechst High Intensity Objects (%): 5% and 12%
  Population Membrane Permeable-Phenotype (%): 0%
  Population Mitochondria Different-Phenotype (%): 72% and 86%
  Population Mitotic Cells (%): 50% and 62%
  Population Normal (%): 94% and 87%
  Population Pyknosed Nuclei (%): 17% and 16%
  Population Tubulin-Different-Phenotype (%): 62% and 56%
  Total Cell Count: 384 and 345
HEK-293T; [6]
  Population Apoptotic (%): 38% and 50%
  Population Fragmented Nuclei (%): 10% and 8%
  Population Healthy Nuclei (%): 74% and 79%
  Population Hoechst High Intensity Objects (%): 7% and 6%
  Population Membrane Permeable-Phenotype (%): 0%
  Population Mitochondria Different-Phenotype (%): 37% and 48%
  Population Mitotic Cells (%): 61% and 50%
  Population Normal (%): 92% and 93%
  Population Pyknosed Nuclei (%): 14% and 11%
  Population Tubulin-Different-Phenotype (%): 20% and 16%
  Total Cell Count: 395 and 422
HEK-293T; [1]
  Population Apoptotic (%): 43% and 57%
  Population Fragmented Nuclei (%): 9% and 8%
  Population Healthy Nuclei (%): 76% and 72%
  Population Hoechst High Intensity Objects (%): 2% and 5%
  Population Membrane Permeable-Phenotype (%): 0%
  Population Mitochondria Different-Phenotype (%): 62% and 68%
  Population Mitotic Cells (%): 56% and 42%
  Population Normal (%): 97% and 94%
  Population Pyknosed Nuclei (%): 13% and 19%
  Population Tubulin-Different-Phenotype (%): 37% and 28%
  Total Cell Count: 472 and 381
HEK-293T; [2]
  Population Apoptotic (%): 33% and 30%
  Population Fragmented Nuclei (%): 11% and 9%
  Population Healthy Nuclei (%): 80% and 81%
  Population Hoechst High Intensity Objects (%): 1% and 2%
  Population Membrane Permeable-Phenotype (%): 0%
  Population Mitochondria Different-Phenotype (%): 23% and 30%
  Population Mitotic Cells (%): 66% and 69%
  Population Normal (%): 98% and 97%
  Population Pyknosed Nuclei (%): 7% and 9%
  Population Tubulin-Different-Phenotype (%): 13%
  Total Cell Count: 627 and 593
HEK-293T; [3]
  Population Apoptotic (%): 43% and 42%
  Population Fragmented Nuclei (%): 13% and 12%
  Population Healthy Nuclei (%): 80% and 78%
  Population Hoechst High Intensity Objects (%): 4% and 2%
  Population Membrane Permeable-Phenotype (%): 0%
  Population Mitochondria Different-Phenotype (%): 44% and 53%
  Population Mitotic Cells (%): 56% and 57%
  Population Normal (%): 95% and 97%
  Population Pyknosed Nuclei (%): 6% and 9%
  Population Tubulin-Different-Phenotype (%): 16% and 20%
  Total Cell Count: 636 and 521
